Calls of active or inactive are those of the source. No cut-off for these calls is given here.
What was measured:
[1] = target: T1, 5-hydroxytryptamine receptor 2B (Homo sapiens, UniProt P41595); assay: Antagonist activity at 5-HT2B receptor (unknown origin) by calcium release assay; assay type: functional
[2] = target: T1, 5-hydroxytryptamine receptor 2B; assay: Agonist activity at 5-HT2B receptor (unknown origin) by calcium release assay; assay type: functional
Mus musculus [3] = assay: Anticonvulsant activity in mouse assessed as protection against 32/44 mA current-induced seizure at 10 to 100 mg/kg, ip pre-treated 0.25 to 4 hrs before current challenge by 6 Hz psychomotor seizure test; assay type: functional, organism-based
In short: (§1)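 Mice received compound intraperitoneally at 10, 30 and 100 mg/kg. At 0.25, 0.5, 1, 2 and 4 h after dosing, four mice per time point were challenged with 32 or 44 mA for 3 s through corneal electrodes to elicit a partial psychomotor seizure. Data are the number of mice protected over the number tested at each time.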

Mus musculus [4] = assay: Antinociceptive activity in mouse assessed as increase in pain response latency at 100 mg/kg, ip by hot plate assay; assay type: functional, organism-based
In short: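 Mice acclimatized for 10 min, then were placed on a hot plate held at 55 °C inside a clear open-top enclosure. Latency to hindpaw lick, hindpaw flick or jump was timed manually to the nearest 0.1 s.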

[5] = target: T1, 5-hydroxytryptamine receptor 2B; assay: Displacement of [3H]-LSD from human 5-HT2B receptor expressed in HEK cells after 90 mins by microbeta scintillation counting analysis; assay type: cell-based
[6] = target: T1, 5-hydroxytryptamine receptor 2B; assay: Ratio of IC50 for antagonist activity at 5-HT2B receptor (unknown origin) by calcium release assay to Ki for displacement of [3H]-LSD from human 5-HT2B receptor expressed in baculovirus infected Sf9 cells; assay type: functional
Mus musculus [7] = assay: Neurotoxicity in mouse assessed as motor impairment at 100 mg/kg, ip after 0.25 to 4 hrs by rotarod test; assay type: toxicity, organism-based; conditions: in vivo
In short: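 Rotarod, four mice per condition after ip dosing (10, 30 or 100 mg/kg). The rod turns at a fixed 6 rpm, and each mouse is observed for 1 min. Falling off three times within that minute scores as minimal motor impairment. Results are the number impaired over the number tested at 0.25–4 h.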

Mus musculus [8] = assay: Anticonvulsant activity in mouse assessed as protection against maximal electroshock-induced seizure at 100 mg/kg, ip pre-treated 0.25 to 4 hrs before electrical stimulation; assay type: functional, organism-based
In short: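 Maximal electroshock seizure test in mice, four per condition. Compound was given ip at 10, 30 and 100 mg/kg, and mice were challenged at 0.25, 0.5, 1, 2 and 4 h after treatment. Data are the number protected over the number tested.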

Mus musculus [9] = assay: Antinociceptive activity in mouse assessed as tail withdrawal latency at 100 mg/kg, ip by tail flick assay; assay type: functional, organism-based
[10] = target: T2, 5-hydroxytryptamine receptor 2C (Homo sapiens, UniProt P28335); assay: Displacement of [3H]-Mesulergine from human 5-HT2C receptor expressed in HEKT cells after 90 mins by microbeta scintillation counting analysis; assay type: cell-based
T2 sequence (P28335 whole entry): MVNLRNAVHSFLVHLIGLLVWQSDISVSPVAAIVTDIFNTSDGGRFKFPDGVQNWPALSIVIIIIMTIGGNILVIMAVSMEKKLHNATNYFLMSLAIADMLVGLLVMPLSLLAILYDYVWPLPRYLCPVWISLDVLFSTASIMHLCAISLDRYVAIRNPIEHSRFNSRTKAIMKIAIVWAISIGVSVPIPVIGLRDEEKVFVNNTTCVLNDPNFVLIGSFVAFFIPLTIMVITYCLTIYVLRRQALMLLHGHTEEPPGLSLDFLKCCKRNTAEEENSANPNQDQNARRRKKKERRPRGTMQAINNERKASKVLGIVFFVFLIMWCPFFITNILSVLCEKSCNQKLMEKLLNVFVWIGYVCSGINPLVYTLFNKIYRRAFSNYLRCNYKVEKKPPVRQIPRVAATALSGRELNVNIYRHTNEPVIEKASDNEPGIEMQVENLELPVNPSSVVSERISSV

Mus musculus [11] = assay: Anticonvulsant activity in mouse assessed as protection against 44 mA current-induced seizure at 100 mg/kg, ip pre-treated 2 to 4 hrs before current challenge by 6 Hz psychomotor seizure test; assay type: functional, organism-based; in short: as §1
[12] = target: T3, 5-hydroxytryptamine receptor 1D (Homo sapiens, UniProt P28221); assay: Displacement of [3H]5-CT from human 5-HT1D receptor expressed in HEKT cells after 90 mins by microbeta scintillation counting analysis; assay type: cell-based
[13] = target: T2, 5-hydroxytryptamine receptor 2C; assay: Antagonist activity at 5-HT2C receptor (unknown origin) by calcium release assay; assay type: functional
[14] = target: T4, 5-hydroxytryptamine receptor 1A (Homo sapiens, UniProt P08908); assay: Antagonist activity at 5-HT1A receptor (unknown origin) by Tango assay; assay type: functional
T4 sequence (P08908 whole entry): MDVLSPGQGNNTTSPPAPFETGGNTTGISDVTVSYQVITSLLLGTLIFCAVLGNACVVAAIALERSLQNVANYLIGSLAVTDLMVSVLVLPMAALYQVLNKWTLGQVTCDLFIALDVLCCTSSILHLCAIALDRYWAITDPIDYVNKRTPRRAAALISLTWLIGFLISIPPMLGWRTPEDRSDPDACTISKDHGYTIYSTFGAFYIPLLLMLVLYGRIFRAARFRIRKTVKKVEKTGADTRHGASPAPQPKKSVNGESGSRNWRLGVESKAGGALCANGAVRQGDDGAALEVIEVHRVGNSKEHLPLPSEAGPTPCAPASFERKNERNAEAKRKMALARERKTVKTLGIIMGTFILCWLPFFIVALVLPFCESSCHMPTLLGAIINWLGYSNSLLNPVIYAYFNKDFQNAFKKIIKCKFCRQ

[15] = target: 5-hydroxytryptamine receptor 1E (Homo sapiens, UniProt P28566); assay: Displacement of [3H]5-HT from human 5-HT1E receptor expressed in HEK cells after 90 mins by microbeta scintillation counting analysis; assay type: cell-based
[16] = target: T5, 5-hydroxytryptamine receptor 2A (Homo sapiens, UniProt P28223); assay: Displacement of [3H]Ketanserin from 5-HT2A (unknown origin) receptor after 90 mins by microbeta scintillation counting analysis
[17] = target: 5-hydroxytryptamine receptor 5A (Homo sapiens, UniProt P47898); assay: Displacement of [3H]-LSD from human 5-HT5A receptor expressed in Flp-In CHO cells after 90 mins by microbeta scintillation counting analysis; assay type: cell-based
[18] = target: T3, 5-hydroxytryptamine receptor 1D; assay: Antagonist activity at 5-HT1D receptor (unknown origin) by Tango assay; assay type: functional
[19] = target: 5-hydroxytryptamine receptor 6 (Homo sapiens, UniProt P50406); assay: Displacement of [3H]-LSD from human 5-HT6 receptor expressed in HEK cells after 90 mins by microbeta scintillation counting analysis; assay type: cell-based
[20] = target: T6, 5-hydroxytryptamine receptor 7 (Homo sapiens, UniProt P34969); assay: Antagonist activity at 5-HT7A receptor (unknown origin) by Tango assay
[21] = target: T5, 5-hydroxytryptamine receptor 2A; assay: Antagonist activity at 5-HT2A receptor (unknown origin) by calcium release assay; assay type: functional
[22] = target: T7, 5-hydroxytryptamine receptor 3A (Homo sapiens, UniProt P46098); assay: Displacement of [3H]-GR65630 from human 5-HT3 receptor expressed in HEKT cells after 90 mins by microbeta scintillation counting analysis; assay type: cell-based
T7 sequence (P46098 whole entry): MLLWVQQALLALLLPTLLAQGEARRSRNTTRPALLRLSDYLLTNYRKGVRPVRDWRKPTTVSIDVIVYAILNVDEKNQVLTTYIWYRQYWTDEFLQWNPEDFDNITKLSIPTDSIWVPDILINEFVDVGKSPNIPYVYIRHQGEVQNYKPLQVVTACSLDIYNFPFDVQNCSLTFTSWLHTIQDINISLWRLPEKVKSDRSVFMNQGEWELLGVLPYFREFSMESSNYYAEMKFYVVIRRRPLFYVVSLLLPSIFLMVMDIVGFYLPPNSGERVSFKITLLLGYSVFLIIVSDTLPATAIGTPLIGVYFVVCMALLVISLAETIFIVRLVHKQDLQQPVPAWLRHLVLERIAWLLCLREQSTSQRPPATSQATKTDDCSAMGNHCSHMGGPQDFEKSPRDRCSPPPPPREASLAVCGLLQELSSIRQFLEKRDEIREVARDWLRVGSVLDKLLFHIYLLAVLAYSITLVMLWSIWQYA

[23] = target: T6, 5-hydroxytryptamine receptor 7; assay: Displacement of [3H]-LSD from human 5-HT7A receptor expressed in HEK cells after 90 mins by microbeta scintillation counting analysis; assay type: cell-based

T6 sequence (P34969 whole entry): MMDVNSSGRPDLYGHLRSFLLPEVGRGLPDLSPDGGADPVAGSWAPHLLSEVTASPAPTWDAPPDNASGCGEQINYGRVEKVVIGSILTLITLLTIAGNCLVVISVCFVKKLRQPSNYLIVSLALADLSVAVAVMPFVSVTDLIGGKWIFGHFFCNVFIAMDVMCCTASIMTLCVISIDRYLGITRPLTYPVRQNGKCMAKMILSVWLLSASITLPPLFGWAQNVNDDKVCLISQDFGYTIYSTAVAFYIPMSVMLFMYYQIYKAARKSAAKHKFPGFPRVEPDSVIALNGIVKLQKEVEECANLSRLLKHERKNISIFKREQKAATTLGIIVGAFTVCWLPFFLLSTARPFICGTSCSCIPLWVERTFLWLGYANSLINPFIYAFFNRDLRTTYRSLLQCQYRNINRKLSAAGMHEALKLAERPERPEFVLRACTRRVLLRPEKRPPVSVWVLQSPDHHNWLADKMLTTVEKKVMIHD
T3 sequence (P28221 whole entry): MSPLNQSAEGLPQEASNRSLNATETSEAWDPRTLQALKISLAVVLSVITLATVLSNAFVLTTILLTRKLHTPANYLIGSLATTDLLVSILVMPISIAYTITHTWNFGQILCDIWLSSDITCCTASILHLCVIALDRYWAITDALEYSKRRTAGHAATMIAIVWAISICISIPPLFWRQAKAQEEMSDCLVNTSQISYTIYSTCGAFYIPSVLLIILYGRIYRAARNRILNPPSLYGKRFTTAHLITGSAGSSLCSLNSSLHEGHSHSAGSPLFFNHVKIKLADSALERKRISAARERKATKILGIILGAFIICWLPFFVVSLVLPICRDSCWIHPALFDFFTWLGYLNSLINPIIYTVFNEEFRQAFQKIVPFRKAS
T5 sequence (P28223 whole entry): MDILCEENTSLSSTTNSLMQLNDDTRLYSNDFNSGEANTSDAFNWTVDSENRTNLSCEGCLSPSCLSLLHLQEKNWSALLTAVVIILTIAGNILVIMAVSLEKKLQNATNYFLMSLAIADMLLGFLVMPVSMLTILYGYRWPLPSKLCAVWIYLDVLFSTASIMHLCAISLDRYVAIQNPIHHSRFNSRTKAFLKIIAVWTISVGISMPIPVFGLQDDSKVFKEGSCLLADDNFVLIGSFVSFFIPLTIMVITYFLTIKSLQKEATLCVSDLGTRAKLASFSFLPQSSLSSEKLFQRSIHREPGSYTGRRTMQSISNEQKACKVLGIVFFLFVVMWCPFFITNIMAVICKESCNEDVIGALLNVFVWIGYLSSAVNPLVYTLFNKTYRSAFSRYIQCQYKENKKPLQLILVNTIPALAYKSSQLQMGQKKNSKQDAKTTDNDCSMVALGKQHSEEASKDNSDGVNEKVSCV
Sequence of 5-hydroxytryptamine receptor 6 (P50406 whole entry): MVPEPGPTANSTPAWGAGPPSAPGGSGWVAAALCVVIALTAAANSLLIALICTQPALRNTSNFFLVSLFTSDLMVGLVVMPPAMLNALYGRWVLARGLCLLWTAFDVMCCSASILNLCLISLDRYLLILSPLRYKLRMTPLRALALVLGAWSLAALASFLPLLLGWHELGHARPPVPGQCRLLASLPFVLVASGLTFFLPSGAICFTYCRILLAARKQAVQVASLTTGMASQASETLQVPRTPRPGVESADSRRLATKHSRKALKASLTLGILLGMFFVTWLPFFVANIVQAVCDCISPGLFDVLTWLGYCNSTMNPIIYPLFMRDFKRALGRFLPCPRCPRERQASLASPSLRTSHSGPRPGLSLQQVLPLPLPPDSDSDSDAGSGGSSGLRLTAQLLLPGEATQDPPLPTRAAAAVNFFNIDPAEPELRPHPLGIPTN
T1 sequence (P41595 whole entry): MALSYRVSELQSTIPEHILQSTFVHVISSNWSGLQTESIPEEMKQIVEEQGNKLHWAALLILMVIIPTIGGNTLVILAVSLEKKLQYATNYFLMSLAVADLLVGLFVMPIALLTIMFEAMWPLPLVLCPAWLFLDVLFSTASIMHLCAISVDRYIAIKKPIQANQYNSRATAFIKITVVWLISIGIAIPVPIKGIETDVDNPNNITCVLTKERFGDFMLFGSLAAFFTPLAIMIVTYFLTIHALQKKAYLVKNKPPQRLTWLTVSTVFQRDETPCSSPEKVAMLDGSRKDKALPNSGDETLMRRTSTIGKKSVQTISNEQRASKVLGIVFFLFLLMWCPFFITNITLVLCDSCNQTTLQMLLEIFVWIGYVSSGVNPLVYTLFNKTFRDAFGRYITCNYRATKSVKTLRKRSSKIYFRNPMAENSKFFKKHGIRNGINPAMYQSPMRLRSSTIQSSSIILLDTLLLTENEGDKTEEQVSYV
Sequence of 5-hydroxytryptamine receptor 5A (P47898 whole entry): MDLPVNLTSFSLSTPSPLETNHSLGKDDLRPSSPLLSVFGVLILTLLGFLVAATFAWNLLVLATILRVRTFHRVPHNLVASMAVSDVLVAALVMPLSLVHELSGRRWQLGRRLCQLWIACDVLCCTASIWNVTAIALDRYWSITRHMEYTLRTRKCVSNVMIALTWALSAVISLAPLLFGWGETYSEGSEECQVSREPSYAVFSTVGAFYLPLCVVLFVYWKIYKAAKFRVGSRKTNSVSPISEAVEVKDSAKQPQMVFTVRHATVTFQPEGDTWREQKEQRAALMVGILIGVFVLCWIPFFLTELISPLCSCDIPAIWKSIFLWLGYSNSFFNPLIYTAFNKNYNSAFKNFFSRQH
Sequence of 5-hydroxytryptamine receptor 1E (P28566 whole entry): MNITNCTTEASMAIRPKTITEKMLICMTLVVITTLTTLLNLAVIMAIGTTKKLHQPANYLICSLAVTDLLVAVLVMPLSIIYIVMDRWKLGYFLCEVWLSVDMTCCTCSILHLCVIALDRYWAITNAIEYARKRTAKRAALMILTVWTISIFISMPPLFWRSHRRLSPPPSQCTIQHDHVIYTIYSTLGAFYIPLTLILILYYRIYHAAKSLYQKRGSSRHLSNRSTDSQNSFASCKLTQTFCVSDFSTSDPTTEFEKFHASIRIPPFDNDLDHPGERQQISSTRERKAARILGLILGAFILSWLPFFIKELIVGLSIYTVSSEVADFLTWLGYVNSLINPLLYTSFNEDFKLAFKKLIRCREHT

SMILES	IC50 [1] [µM]	Ki [5] [µM]	Ki [10] [µM]	Ki [12] [µM]	IC50 [13] [µM]	IC50 [14] [µM]	Ki [15] [µM]	Ki [16] [µM]	Ki [17] [µM]	Ki [19] [µM]	IC50 [20] [µM]	Ki [22] [µM]	Ki [23] [µM]	further results
C[C@@H]1SC(c2ccccc2O)=N[C@H]1CO	18	0.13	1.6											Activity [2]: inactive; Activity (Mus musculus [3]): Active; Activity (Mus musculus [4]): Active; Ratio [6]: 50 to 140; Activity (Mus musculus [7]): Non-Toxic; Activity (Mus musculus [8]): inactive; Activity (Mus musculus [9]): inactive; Activity (Mus musculus [11]): inactive
COC(=O)[C@H](Cc1cnc[nH]1)NC(=O)[C@H]1N=C(c2ccccc2O)S[C@@H]1C	10	1	0.82	3.3	> 10	> 10	1.4	0.31						
Oc1ccccc1C1=NC(Cc2c[nH]cn2)C(c2ccccc2)S1 (racemic)	3.8	0.1	0.77	2.2	> 10	> 10	2.4	1.1	4.7	2.2	> 10	0.86	> 10	IC50 [18]: > 10 µM; IC50 [21]: 13 µM
C[C@@H]1SC(c2ccccc2O)=N[C@H]1Cc1c[nH]cn1 (racemic)	0.8	0.047	0.14	2	6.8	> 10	> 10	1.4	> 10	2.6		0.24	3.6	
C[C@@H]1SC(c2ccccc2)=N[C@H]1Cc1c[nH]cn1 (relative stereo)	10	0.38	1.2	0.8		> 10	> 10	5.8	> 10	> 10	> 10	0.15	> 10	

From ChEMBL document CHEMBL4190286, “Modulating the Serotonin Receptor Spectrum of Pulicatin Natural Products” (J Nat Prod, 2017)
